# Measured values from the M2OR odorant receptor database.
# Experiments:
# Conditions in all cases: stereoisomer not certain
# OR1A1 (Homo sapiens) = target: T1, OR1A1 (Homo sapiens) (UniProt Q9P1Q5)
# T1 sequence (whole entry): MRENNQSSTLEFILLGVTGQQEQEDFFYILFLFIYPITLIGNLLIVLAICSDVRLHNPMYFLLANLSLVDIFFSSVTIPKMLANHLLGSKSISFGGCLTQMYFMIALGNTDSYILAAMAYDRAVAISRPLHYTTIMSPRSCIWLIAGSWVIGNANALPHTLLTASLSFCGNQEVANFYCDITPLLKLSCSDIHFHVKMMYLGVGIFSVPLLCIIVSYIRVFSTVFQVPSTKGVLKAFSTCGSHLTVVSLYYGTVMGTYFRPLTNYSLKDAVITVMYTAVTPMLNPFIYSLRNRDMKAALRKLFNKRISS
# Method in brief: (§1)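 Transient luciferase assays in mammalian cell lines were common, though methods varied by source. The values come from published papers and their supplementary material, with extra details from the original authors when needed. Responsive refers to a measured signal the original authors judged statistically different from baseline, and non-responsive (inactive) to the remainder.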
# OR1A2 (Homo sapiens) = target: T2, OR1A2 (Homo sapiens) (UniProt Q9Y585)
# T2 sequence (whole entry): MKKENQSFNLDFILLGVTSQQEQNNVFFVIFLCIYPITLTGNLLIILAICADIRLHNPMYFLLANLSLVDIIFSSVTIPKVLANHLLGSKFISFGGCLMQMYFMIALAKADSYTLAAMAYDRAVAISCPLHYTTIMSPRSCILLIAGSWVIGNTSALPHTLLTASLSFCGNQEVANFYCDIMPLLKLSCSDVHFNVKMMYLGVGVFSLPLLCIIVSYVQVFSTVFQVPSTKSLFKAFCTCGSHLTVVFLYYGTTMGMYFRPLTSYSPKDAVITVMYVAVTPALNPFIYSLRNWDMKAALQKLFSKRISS
# Method in brief: as §1
# OR1D2 (Homo sapiens) = target: T3, OR1D2 (Homo sapiens) (UniProt P34982)
# T3 sequence (whole entry): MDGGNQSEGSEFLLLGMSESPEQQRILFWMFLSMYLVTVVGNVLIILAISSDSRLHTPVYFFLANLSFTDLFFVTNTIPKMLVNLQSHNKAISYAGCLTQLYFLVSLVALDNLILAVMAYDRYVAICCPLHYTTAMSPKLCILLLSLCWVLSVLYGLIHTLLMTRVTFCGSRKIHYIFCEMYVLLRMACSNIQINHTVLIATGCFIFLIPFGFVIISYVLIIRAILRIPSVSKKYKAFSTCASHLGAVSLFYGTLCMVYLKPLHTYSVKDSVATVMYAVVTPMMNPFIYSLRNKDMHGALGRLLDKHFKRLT
# Method in brief: as §1
# OR13G1 (Homo sapiens) = OR13G1 (Homo sapiens) (UniProt Q8NGZ3)
# Chain of OR13G1 (Homo sapiens) (Q8NGZ3 whole entry): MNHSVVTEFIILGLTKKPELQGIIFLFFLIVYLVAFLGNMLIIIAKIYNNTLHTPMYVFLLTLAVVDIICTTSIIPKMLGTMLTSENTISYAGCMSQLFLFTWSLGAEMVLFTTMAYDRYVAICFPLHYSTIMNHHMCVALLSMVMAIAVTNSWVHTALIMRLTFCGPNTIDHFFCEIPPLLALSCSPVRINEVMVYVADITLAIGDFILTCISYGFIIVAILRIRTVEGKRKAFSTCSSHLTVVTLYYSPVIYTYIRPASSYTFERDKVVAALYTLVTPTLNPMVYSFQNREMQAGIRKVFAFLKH
# Method in brief: as §1
# OR13H1 (Homo sapiens) = OR13H1 (Homo sapiens) (UniProt Q8NG92)
# Chain of OR13H1 (Homo sapiens) (Q8NG92 whole entry): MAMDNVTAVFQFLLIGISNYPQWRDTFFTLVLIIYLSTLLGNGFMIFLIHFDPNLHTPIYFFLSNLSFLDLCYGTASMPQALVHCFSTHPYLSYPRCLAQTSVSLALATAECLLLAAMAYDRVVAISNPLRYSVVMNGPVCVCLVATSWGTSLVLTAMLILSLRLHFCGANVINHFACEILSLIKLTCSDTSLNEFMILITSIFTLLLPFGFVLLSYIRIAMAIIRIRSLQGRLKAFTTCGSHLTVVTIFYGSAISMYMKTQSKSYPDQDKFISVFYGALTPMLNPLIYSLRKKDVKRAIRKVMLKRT
# Method in brief: as §1
# OR13J1 (Homo sapiens) = OR13J1 (Homo sapiens) (UniProt Q8NGT2)
# Chain of OR13J1 (Homo sapiens) (Q8NGT2 whole entry): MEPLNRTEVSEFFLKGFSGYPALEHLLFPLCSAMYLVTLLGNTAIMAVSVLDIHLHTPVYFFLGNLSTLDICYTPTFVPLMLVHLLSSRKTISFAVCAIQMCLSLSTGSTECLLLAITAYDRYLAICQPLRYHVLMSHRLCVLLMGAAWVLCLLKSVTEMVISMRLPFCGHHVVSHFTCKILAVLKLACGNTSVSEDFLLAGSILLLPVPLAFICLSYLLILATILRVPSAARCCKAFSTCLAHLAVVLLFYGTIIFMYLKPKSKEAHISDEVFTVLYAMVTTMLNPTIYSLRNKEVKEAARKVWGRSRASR
# Method in brief: as §1
# OR14A16 (Homo sapiens) = OR14A16 (Homo sapiens) (UniProt Q8NHC5)
# Chain of OR14A16 (Homo sapiens) (Q8NHC5 whole entry): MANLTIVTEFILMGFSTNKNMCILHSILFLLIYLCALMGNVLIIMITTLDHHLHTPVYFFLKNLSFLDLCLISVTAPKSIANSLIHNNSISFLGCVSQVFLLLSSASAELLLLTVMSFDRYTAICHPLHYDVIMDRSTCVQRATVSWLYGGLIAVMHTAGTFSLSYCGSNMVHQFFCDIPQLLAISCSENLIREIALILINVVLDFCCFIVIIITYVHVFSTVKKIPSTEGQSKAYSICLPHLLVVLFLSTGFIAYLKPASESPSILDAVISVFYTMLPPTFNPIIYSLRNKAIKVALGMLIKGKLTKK
# Method in brief: as §1
# OR14A2 (Homo sapiens) = OR14A2 (Homo sapiens) (UniProt Q96R54)
# Chain of OR14A2 (Homo sapiens) (Q96R54 whole entry): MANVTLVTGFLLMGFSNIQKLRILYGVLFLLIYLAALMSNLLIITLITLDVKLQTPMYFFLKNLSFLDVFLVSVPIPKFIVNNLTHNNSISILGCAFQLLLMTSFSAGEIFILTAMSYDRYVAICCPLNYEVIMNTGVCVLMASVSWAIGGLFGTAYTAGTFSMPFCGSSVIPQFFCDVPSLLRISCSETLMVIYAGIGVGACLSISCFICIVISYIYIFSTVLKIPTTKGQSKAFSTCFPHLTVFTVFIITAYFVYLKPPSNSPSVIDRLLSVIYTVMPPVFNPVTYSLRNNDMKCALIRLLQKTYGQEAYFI
# Method in brief: as §1
# OR14C36 (Homo sapiens) = OR14C36 (Homo sapiens) (UniProt Q8NHC7)
# Chain of OR14C36 (Homo sapiens) (Q8NHC7 whole entry): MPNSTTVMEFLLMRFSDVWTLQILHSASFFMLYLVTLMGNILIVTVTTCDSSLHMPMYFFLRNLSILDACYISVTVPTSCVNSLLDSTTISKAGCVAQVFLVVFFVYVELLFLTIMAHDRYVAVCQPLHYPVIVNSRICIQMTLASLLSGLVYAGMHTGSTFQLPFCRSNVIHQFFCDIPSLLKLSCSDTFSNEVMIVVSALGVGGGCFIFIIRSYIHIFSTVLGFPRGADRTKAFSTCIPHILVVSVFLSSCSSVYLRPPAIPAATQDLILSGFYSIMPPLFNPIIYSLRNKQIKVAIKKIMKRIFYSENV
# Method in brief: as §1
# OR14I1 (Homo sapiens) = OR14I1 (Homo sapiens) (UniProt A6ND48)
# Chain of OR14I1 (Homo sapiens) (A6ND48 whole entry): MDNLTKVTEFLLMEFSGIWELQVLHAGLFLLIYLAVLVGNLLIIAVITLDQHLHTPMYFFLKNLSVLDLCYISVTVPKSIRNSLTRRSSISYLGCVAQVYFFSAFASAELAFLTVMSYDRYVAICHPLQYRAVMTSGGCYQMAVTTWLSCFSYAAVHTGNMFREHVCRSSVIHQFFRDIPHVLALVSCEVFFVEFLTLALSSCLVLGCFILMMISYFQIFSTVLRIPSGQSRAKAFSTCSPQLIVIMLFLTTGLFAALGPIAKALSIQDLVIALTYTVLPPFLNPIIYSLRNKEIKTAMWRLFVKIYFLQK
# Method in brief: as §1
# OR14J1 (Homo sapiens) = OR14J1 (Homo sapiens) (UniProt Q9UGF5)
# Chain of OR14J1 (Homo sapiens) (Q9UGF5 whole entry): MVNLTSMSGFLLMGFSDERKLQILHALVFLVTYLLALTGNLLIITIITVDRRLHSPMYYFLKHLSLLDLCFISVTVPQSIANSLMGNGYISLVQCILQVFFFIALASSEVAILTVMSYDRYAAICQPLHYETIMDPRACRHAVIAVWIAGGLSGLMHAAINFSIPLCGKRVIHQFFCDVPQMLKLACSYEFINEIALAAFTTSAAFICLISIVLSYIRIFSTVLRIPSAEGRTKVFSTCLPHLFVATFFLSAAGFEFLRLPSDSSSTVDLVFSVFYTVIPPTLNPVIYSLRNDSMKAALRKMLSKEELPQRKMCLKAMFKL
# Method in brief: as §1
# OR14K1 (Homo sapiens) = OR14K1 (Homo sapiens) (UniProt Q8NGZ2)
# Chain of OR14K1 (Homo sapiens) (Q8NGZ2 whole entry): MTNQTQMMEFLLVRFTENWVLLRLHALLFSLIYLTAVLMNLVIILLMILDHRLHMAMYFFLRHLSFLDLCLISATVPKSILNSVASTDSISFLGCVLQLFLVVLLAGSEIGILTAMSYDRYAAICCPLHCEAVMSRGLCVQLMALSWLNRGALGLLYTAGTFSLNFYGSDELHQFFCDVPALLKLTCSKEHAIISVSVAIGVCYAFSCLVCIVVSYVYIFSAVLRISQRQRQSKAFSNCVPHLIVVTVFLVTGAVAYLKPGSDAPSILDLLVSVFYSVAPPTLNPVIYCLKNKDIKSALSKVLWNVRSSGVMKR
# Method in brief: as §1
# OR1A2 G256C W293C = tested on: OR1A2 G256C W293C
# Method in brief: as §1
# OR1B1 = tested on: OR1B1
# Chain of OR1B1 (as listed by the source): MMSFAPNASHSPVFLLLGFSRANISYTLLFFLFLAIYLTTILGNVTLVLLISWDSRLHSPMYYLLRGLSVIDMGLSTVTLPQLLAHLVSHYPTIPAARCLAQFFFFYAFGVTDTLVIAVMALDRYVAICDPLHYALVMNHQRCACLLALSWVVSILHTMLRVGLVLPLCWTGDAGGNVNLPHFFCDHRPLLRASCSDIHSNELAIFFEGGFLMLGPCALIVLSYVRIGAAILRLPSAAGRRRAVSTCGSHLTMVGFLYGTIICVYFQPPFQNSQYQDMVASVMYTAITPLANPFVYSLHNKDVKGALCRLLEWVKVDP
# Method in brief: as §1
# OR1C1 (Homo sapiens) = OR1C1 (Homo sapiens) (UniProt Q15619)
# Chain of OR1C1 (Homo sapiens) (Q15619 whole entry): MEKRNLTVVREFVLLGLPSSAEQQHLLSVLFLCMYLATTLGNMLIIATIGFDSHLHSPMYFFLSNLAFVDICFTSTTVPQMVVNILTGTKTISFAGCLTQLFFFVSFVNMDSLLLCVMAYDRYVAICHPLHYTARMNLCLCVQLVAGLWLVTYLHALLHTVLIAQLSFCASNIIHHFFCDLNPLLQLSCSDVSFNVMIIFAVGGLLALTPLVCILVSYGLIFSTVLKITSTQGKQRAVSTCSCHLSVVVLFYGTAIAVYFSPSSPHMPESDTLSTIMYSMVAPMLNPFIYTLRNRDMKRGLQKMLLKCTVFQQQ
# Method in brief: as §1
# OR1D5 (Homo sapiens) = OR1D5 (Homo sapiens) (UniProt P58170)
# Chain of OR1D5 (Homo sapiens) (P58170 whole entry): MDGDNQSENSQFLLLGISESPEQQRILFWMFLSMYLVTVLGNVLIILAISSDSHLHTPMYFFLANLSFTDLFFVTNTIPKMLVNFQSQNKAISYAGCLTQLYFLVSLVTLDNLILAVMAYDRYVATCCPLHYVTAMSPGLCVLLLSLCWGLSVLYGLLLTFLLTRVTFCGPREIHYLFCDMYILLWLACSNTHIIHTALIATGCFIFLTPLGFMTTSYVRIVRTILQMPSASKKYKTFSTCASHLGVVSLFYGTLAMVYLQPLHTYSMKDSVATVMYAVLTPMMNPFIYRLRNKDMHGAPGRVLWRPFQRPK
# Method in brief: as §1
# OR1E1 (Homo sapiens) = OR1E1 (Homo sapiens) (UniProt P30953)
# Chain of OR1E1 (Homo sapiens) (P30953 whole entry): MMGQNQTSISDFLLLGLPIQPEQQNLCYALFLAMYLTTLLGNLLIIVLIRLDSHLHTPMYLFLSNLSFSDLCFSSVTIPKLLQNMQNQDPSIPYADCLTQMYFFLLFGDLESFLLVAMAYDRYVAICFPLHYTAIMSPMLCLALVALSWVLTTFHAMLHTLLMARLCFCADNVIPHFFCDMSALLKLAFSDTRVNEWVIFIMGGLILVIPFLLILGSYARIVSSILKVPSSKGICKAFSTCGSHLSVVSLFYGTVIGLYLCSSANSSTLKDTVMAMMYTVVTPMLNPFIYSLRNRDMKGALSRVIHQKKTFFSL
# Method in brief: as §1
# OR1E2 (Homo sapiens) = OR1E2 (Homo sapiens) (UniProt P47887)
# Chain of OR1E2 (Homo sapiens) (P47887 whole entry): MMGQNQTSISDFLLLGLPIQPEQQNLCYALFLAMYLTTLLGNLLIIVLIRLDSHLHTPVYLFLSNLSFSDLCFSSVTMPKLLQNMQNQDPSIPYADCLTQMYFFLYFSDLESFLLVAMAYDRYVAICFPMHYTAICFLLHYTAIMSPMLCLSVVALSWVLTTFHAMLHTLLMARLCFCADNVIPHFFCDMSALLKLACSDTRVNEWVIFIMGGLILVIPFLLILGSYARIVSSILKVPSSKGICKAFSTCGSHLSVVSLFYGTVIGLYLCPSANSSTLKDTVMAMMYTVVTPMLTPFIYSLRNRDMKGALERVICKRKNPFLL
# Method in brief: as §1
# OR1E2 = tested on: OR1E2
# Chain of OR1E2 (as listed by the source): as the sequence (P47887 whole entry) above, with C27R counted along it
# Method in brief: as §1
# OR1D4 (Homo sapiens) = OR1D4 (Homo sapiens) (UniProt P47884)
# Chain of OR1D4 (Homo sapiens) (P47884 whole entry): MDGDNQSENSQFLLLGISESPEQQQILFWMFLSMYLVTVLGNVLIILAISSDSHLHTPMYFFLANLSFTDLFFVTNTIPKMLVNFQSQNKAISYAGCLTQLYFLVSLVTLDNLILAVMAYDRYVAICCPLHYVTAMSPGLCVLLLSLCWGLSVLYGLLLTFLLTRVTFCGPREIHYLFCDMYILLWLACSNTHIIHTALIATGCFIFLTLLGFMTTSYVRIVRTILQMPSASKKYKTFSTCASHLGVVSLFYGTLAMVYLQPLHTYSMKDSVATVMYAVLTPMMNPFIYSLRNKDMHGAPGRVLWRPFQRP
# Method in brief: as §1
# 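Also: active if original authors judged signal statistically different from baseline.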
smiles,measurement,setting,value
CC(C=O)Cc1ccc2c(c1)OCO2 (centres undefined),odorant receptor agonist call,OR1A1 (Homo sapiens),active
same,odorant receptor agonist call,OR1A2 (Homo sapiens),active
same,odorant receptor agonist call,OR1D2 (Homo sapiens),inactive
CSSC,odorant receptor agonist call,OR1A1 (Homo sapiens),inactive
O=c1cc(O)c2ccccc2o1,odorant receptor agonist call,OR1A1 (Homo sapiens),inactive
C=CCOC(=O)Cc1ccccc1,odorant receptor agonist call,OR13G1 (Homo sapiens),inactive
same,odorant receptor agonist call,OR13H1 (Homo sapiens),inactive
same,odorant receptor agonist call,OR13J1 (Homo sapiens),inactive
same,odorant receptor agonist call,OR14A16 (Homo sapiens),inactive
same,odorant receptor agonist call,OR14A2 (Homo sapiens),inactive
same,odorant receptor agonist call,OR14C36 (Homo sapiens),inactive
same,odorant receptor agonist call,OR14I1 (Homo sapiens),inactive
same,odorant receptor agonist call,OR14J1 (Homo sapiens),inactive
same,odorant receptor agonist call,OR14K1 (Homo sapiens),inactive
same,odorant receptor agonist call,OR1A1 (Homo sapiens),active
same,odorant receptor agonist call,OR1A2 (Homo sapiens),inactive
same,odorant receptor agonist call,OR1A2 G256C W293C,inactive
same,odorant receptor agonist call,OR1B1,inactive
same,odorant receptor agonist call,OR1C1 (Homo sapiens),inactive
same,odorant receptor agonist call,OR1D2 (Homo sapiens),inactive
same,odorant receptor agonist call,OR1D5 (Homo sapiens),inactive
same,odorant receptor agonist call,OR1E1 (Homo sapiens),inactive
same,odorant receptor agonist call,OR1E2 (Homo sapiens),inactive
same,odorant receptor agonist call,OR1E2,inactive
CCC1CCC(=O)O1 (centres undefined),odorant receptor agonist call,OR1A1 (Homo sapiens),inactive
O=C(O)Cc1ccccc1,odorant receptor agonist call,OR1A1 (Homo sapiens),inactive
O=CC=Cc1ccccc1,odorant receptor agonist call,OR1D2 (Homo sapiens),inactive
O=Cc1ccccc1,odorant receptor agonist call,OR1D2 (Homo sapiens),inactive
SCc1ccco1,odorant receptor agonist call,OR1A1 (Homo sapiens),inactive
CCCCC(Br)C(=O)O (centres undefined),odorant receptor agonist call,OR1A1 (Homo sapiens),inactive
same,odorant receptor agonist call,OR1A2 (Homo sapiens),inactive
COc1ccc(C=O)cc1,odorant receptor agonist call,OR1A1 (Homo sapiens),inactive
CCC(Br)C(=O)O (centres undefined),odorant receptor agonist call,OR1A1 (Homo sapiens),inactive
same,odorant receptor agonist call,OR1A2 (Homo sapiens),inactive
Cc1c([N+](=O)[O-])c(C)c([N+](=O)[O-])c(C(C)(C)C)c1[N+](=O)[O-],odorant receptor agonist call,OR13G1 (Homo sapiens),inactive
same,odorant receptor agonist call,OR13H1 (Homo sapiens),inactive
same,odorant receptor agonist call,OR13J1 (Homo sapiens),inactive
same,odorant receptor agonist call,OR14A16 (Homo sapiens),inactive
same,odorant receptor agonist call,OR14A2 (Homo sapiens),inactive
same,odorant receptor agonist call,OR14C36 (Homo sapiens),inactive
same,odorant receptor agonist call,OR14I1 (Homo sapiens),inactive
same,odorant receptor agonist call,OR14J1 (Homo sapiens),inactive
same,odorant receptor agonist call,OR14K1 (Homo sapiens),inactive
same,odorant receptor agonist call,OR1A1 (Homo sapiens),active
same,odorant receptor agonist call,OR1A2 (Homo sapiens),inactive
same,odorant receptor agonist call,OR1B1,inactive
same,odorant receptor agonist call,OR1C1 (Homo sapiens),inactive
same,odorant receptor agonist call,OR1D4 (Homo sapiens),inactive
same,odorant receptor agonist call,OR1D5 (Homo sapiens),inactive
same,odorant receptor agonist call,OR1E2 (Homo sapiens),inactive
O=C([O-])Cc1ccccc1,odorant receptor agonist call,OR1A1 (Homo sapiens),inactive
same,odorant receptor agonist call,OR1A2 (Homo sapiens),inactive
CCCCCCC(Br)C(=O)O (centres undefined),odorant receptor agonist call,OR1A1 (Homo sapiens),inactive
same,odorant receptor agonist call,OR1A2 (Homo sapiens),inactive
ClC=CCl,odorant receptor agonist call,OR1A1 (Homo sapiens),inactive
same,odorant receptor agonist call,OR1A2 (Homo sapiens),inactive
C=CCc1ccccc1,odorant receptor agonist call,OR1A1 (Homo sapiens),inactive
C=CCSSCC=C,odorant receptor agonist call,OR1A1 (Homo sapiens),inactive
C=CCc1ccc(OC)cc1,odorant receptor agonist call,OR1A1 (Homo sapiens),active
Cc1ccccc1O,odorant receptor agonist call,OR1A1 (Homo sapiens),inactive
CCOC(=O)Cc1ccccc1,odorant receptor agonist call,OR1A1 (Homo sapiens),active
CCCC(Br)C(=O)O (centres undefined),odorant receptor agonist call,OR1A1 (Homo sapiens),inactive
same,odorant receptor agonist call,OR1A2 (Homo sapiens),inactive
Cc1ccc(O)c(C)c1,odorant receptor agonist call,OR1A1 (Homo sapiens),inactive
